Paper PMC12443483 (Journal of the American Chemical Society, 2025)
Where “and” joins values, the source holds several entries; their conditions need not be identical. Equal entries are not always repeated.

Legend:
[1] = Polarity sensitivity: emission across solvents with varying dielectric constants; format: physicochemical; settings: for Polarity sensitivity: λem versus solvent dielectric constant; for Emission wavelength range (solvatochromism): depending on solvent polarity
[2] = Viscosity sensitivity: fluorescence in ethylene glycol/glycerol mixtures; format: physicochemical; settings: EG/G mixtures 16 to 851 cP; for Viscosity sensitivity χ2: second-order polynomial regression, 25 μM probe
Method in brief: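 Fluorescence was measured in ethylene glycol/glycerol mixtures spanning 16–851 cP; the two solvents were chosen for closely matched dielectric constants, to minimise polarity effects. χ2 was derived from second-order polynomial regression of intensity against viscosity.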

[3] = Temperature dependence of fluorescence in methanol/glycerol mixtures; format: physicochemical
Method in brief: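 Fluorescence of 25 μM probe was measured in methanol/glycerol mixtures of varying viscosity at 25 and 42 °C. Fluorescence fold change was plotted against viscosity.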

[4] = Photophysical characterization by absorption and fluorescence spectroscopy; format: physicochemical; settings: for Absorbance λabs (maximum absorption wavelength) / Emission λem (maximum emission wavelength) / ε (molar absorption coefficient at maximum absorption wavelength): 25 μM probe in CH3CN/PBS pH 7.4; for Stokes Shift: difference between λabs and λem, CH3CN/PBS pH 7.4
Method in brief: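 Probe at 25 μM final in CH3CN/PBS (50:50 v/v), pH 7.4. Absorption and emission spectra were recorded, with excitation at each probe's absorption maximum. ε was taken at the absorption maximum, and Stokes shift as the absorption–emission maximum difference. Quantum yield (error limit ±5) was measured in this mixture and also in CH3CN.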

αS fibrils [5] = target: T1, αS fibrils (Homo sapiens, UniProt P37840); test: Concentration-dependent binding λem and local dielectric constant on αS fibrils; settings: for Dielectric constant of local environment of probe bound to αS fibrils: calculated from fits of λem in solvents, 581 nm for 3c, 617 nm for 4a
PDD-derived AFs = PDD-derived AFs (Homo sapiens, UniProt P37840); test: Fluorescence with amplified fibrils; format: binding; settings: 1 μM probe, 1 μM AFs, average of three PDD patients
Method in brief: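 Probe (1 μM) was mixed with amplified fibrils (1 μM) or brain lysates from three PDD patients, and the averages are shown. Ex/Em was set per probe: 463/580 or 484/620 nm, with ThT reference at 450/482 nm. Fold change is after subtracting free probe fluorescence in PBS. Error bars are SD of 3 measurements.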

αS fibrils [6] = target: T1, αS fibrils; test: Binding affinity; settings: for Kd: read-out: Dissociation constant (Kd), probe 10 nM–10 μM with 100 μM αS fibrils
αS fibrils [7] = target: T1, αS fibrils; test: Competition binding studies with ThT, Ex6 and BF2846 on αS fibrils; settings: for Competition with ThT: some ThT emission remained at saturating concentrations
tau fibrils = test: Amyloid selectivity: turn-on with αS fibrils relative to tau fibrils; format: binding; settings: 1 μM probe
Aβ1–42 fibrils = test: Amyloid selectivity: turn-on with αS fibrils relative to Aβ1–42 fibrils; format: binding; settings: 1 μM probe
αS/Tau0N4R condensates = test: CLSM staining of αS/tau condensates relative to αS fibrils; settings: 80 μM αS / 40 μM tau, LLPS buffer
αS/pLK condensates = test: CLSM staining of αS/pLK LLPS condensates relative to αS fibrils; settings: αS 100 μM / pLK 0.25 mg/mL, LLPS buffer
Method in brief: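 Condensates of αS (100 μM) and poly-L-lysine (0.25 mg/mL), doped with 5% Acd-labelled αS (position 94) and 5% FITC-poly-L-lysine, stained and imaged by confocal microscopy. Channels: Acd 430–480 nm (Ex 405 nm); FITC 500–540 nm; probe Ex 561 nm, Em 570–620 or 630–680 nm. Probe intensity in condensates was divided by that with αS fibrils. Buffer: HEPES/NaCl/TCEP pH 7.4 with 15% PEG-8000, room temperature. SD of >3 measurements.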

αS = αS (Homo sapiens, UniProt P37840); test: Monitoring αS aggregation over prolonged agitation; format: biochemical; settings: PBS buffer, 37 °C; for Detection of early αS aggregation species (misfolding, oligomers/protofibrils): 0–40 hours
αS monomer = αS monomer (Homo sapiens, UniProt P37840); test: Fluorescence with TMAO-induced αS misfolding/oligomers; format: biochemical
Method in brief: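 Monomeric αS (50 μM) was exposed to trimethylamine N-oxide at 2, 4 or 6 M to induce misfolding or oligomers, then probe fluorescence was read. Fold change is relative to free probe in Tris buffer containing the same TMAO concentration.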

αS fibrils [8] = target: T1, αS fibrils; test: Turn-on fluorescence upon binding to αS fibrils; settings: for Brightness increase upon binding to αS fibrils / Emission wavelength upon binding to αS fibrils: 10 μM probe, 50 μM αS fibrils; for Fluorescence lifetime (τ) upon binding to αS fibrils: bound to αS fibrils
Method in brief: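 Emission spectra of 10 μM probe were recorded with 50 μM αS monomer or fibrils. Samples were also photographed under a 365 nm hand-held UV lamp.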

Tau0N4R condensates [9] = target: Tau0N4R condensates (Homo sapiens, UniProt P10636); test: CLSM staining of Tau0N4R condensates with and without αS; settings: 40 μM Tau0N4R without αS, 630–680 nm channel
Chain of Tau0N4R condensates (Homo sapiens, UniProt P10636) (P10636 2-383 isoform P10636-6): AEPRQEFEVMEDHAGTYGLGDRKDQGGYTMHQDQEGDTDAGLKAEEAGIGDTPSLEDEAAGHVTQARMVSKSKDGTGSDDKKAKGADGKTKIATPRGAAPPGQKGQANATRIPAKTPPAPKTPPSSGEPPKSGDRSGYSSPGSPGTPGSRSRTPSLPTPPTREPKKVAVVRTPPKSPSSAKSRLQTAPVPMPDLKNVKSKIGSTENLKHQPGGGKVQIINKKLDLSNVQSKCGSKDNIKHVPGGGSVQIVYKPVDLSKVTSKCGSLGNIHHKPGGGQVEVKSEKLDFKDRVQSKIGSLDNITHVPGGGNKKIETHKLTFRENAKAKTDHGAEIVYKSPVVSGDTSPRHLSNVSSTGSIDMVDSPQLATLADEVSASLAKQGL
Method in brief: (§1)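 Confocal imaging of 40 μM Tau0N4R condensates, with or without 80 μM αS, doped with 5% AF488-labelled Tau0N4R. Buffer: 20 mM HEPES, 150 mM NaCl, 1 mM TCEP, pH 7.4, 15% PEG-8000, room temperature. Probe read at Ex 561 nm, Em 630–680 nm; AF488-tau at Ex 488 nm, Em 500–540 nm. Error bars are SD of >3 measurements.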

Tau0N4R condensates [10] = test: as above; settings: 40 μM Tau0N4R with or without 80 μM αS
Method in brief: as §1

[11] = 2 M TMAO, 50 μM αS monomer, 10 μM probe
[12] = 4 M TMAO, 50 μM αS monomer, 10 μM probe
[13] = 6 M TMAO, 50 μM αS monomer, 10 μM probe

| Compound | Polarity sensitivity [1] | Fluorescence intensity change with viscosity [2] | Viscosity sensitivity χ2 [2] | Fluorescence change between 25 °C and 42 °C [3] | Absorbance λabs (maximum absorption wavelength) [4] | Emission λem (maximum emission wavelength) [4] | ε (molar absorption coefficient at maximum absorption wavelength) [4] | Fluorescence QY ([4]; CH3CN/PBS pH 7.4, 25 μM) | Stokes Shift [4] | Fluorescence QY ([4]; in CH3CN) | Emission wavelength range (solvatochromism) [1] | λem as probe concentration increased (αS fibrils [5]; bound to αS fibrils) | Dielectric constant of local environment of probe bound to αS fibrils (αS fibrils [5]) | Fluorescence with PDD-derived AFs compared to unamplified lysate (PDD-derived AFs) | Kd (αS fibrils [6]) | Displacement of probe fluorescence by BF2846 (Site B binder) (αS fibrils [7]) | Displacement of probe fluorescence by Ex6 (Site A binder) (αS fibrils [7]) | Competition with ThT (αS fibrils [7]) | Staining: probe intensity ratio αS/Tau condensates to αS fibrils (αS/Tau0N4R condensates) | Staining efficiency: probe intensity ratio αS/pLK condensates to αS fibrils (αS/pLK condensates) | also measured |
| --- | --- | --- | --- | --- | --- | --- | --- | --- | --- | --- | --- | --- | --- | --- | --- | --- | --- | --- | --- | --- | --- |
| Cc1c(C)n2c(/C=C/c3ccc(N)cc3)c(C)c(=O)n2c1=O [3a] | 26.7 | 5.4 fold | 1.0 ×10^−3 | 2.14 fold | 385 nm | 583 nm | 30800 M⁻¹ cm⁻¹ | 0.7% | 198 nm | 1.5% |  |  |  |  |  |  |  |  |  |  |  |
| CNc1ccc(/C=C/c2c(C)c(=O)n3c(=O)c(C)c(C)n23)cc1 [3b] | 30.7 | 4.68 fold | 0.7 ×10^−3 |  | 399 nm | 591 nm | 26400 M⁻¹ cm⁻¹ | 0.5% | 192 nm | 2.0% | 486–640 nm |  |  |  |  |  |  |  |  |  |  |
| Cc1c(C)n2c(/C=C/c3ccc(N(C)C)cc3)c(C)c(=O)n2c1=O [3c] | 32.1 | 3.82 fold | 0.6 ×10^−3 | 2.48 fold | 418 nm | 604 nm | 30400 M⁻¹ cm⁻¹ | 0.5% | 186 nm | 7.3 ± 0.3% and 7.3% |  | 575 to 581 nm | 35.9 | 2.4 fold | 1450 ± 430 nM | partially displaced | not displaced | competed with the promiscuous binder ThT | 0.37 fold | 0.68 fold | λem shift as concentration increased (αS fibrils [5]; bound to αS fibrils): 6 nm; Turn-on for αS fibrils relative to tau fibrils (tau fibrils): 2.8 fold; Turn-on for αS fibrils relative to Aβ1–42 fibrils (Aβ1–42 fibrils): 5.2 fold; Detection of early αS aggregation species (misfolding, oligomers/protofibrils) (αS): unable to detect changes within 20 h; λem with αS/TMAO (αS monomer; 4 M TMAO): 566 nm; λem with αS/TMAO (αS monomer; 6 M TMAO): 560 nm; Brightness increase upon binding to αS fibrils (αS fibrils [8]): 476 fold; Emission wavelength upon binding to αS fibrils (αS fibrils [8]): 580 nm; Fluorescence lifetime (τ) upon binding to αS fibrils (αS fibrils [8]): 2.27 ns |
| Cc1c(C)n2c(/C=C/C=C/c3ccc(N(C)C)cc3)c(C)c(=O)n2c1=O [4a] | ~ 31.5 | around 3 fold |  |  | 436 nm | 640 nm | 36700 M⁻¹ cm⁻¹ | 0.6% | 204 nm | 13.5% | 486–640 nm | 617 to 618 nm | 27.6 | 2.6 fold | 420 ± 250 nM | not affected | not affected | competed with the promiscuous binder ThT | 1.12 fold | 1.11 fold | Affinity relative to 3c (αS fibrils [6]; Kd ratio 3c/4a): 3.5 times; λem shift ([1]; across solvents with dielectric constants from 2.38 to 8.93): 64 nm; Staining of tau-only condensates (Tau0N4R condensates [9]): minimal staining; Fluorescence in αS-containing tau condensates compared to tau-only condensates (Tau0N4R condensates [10]): 3.8 fold; Turn-on for αS fibrils relative to tau fibrils (tau fibrils): 11 fold; Turn-on for αS fibrils relative to Aβ1–42 fibrils (Aβ1–42 fibrils): 15 fold; Increase in fluorescence intensity within 20 hours of αS aggregation (αS; agitation): 15 fold; λem with αS/TMAO (αS monomer; 2 M TMAO): 604 nm; Sensitivity (turn-on) relative to 3c (αS monomer; [11]): 2.2 fold; Sensitivity (turn-on) relative to ThT (αS monomer; [11]): 3.1 fold; λem with αS/TMAO (αS monomer; 4 M TMAO): 606 nm; Sensitivity (turn-on) relative to 3c (αS monomer; [12]): 2.9 fold; Sensitivity (turn-on) relative to ThT (αS monomer; [12]): 5.2 fold; λem with αS/TMAO (αS monomer; 6 M TMAO): 601 nm; Turn-on relative to 2a (so in the source) (αS monomer; [13]): 1.2 fold; Turn-on relative to ThT (αS monomer; [13]): 1.5 fold; Brightness increase upon binding to αS fibrils (αS fibrils [8]): 383 fold; Emission wavelength upon binding to αS fibrils (αS fibrils [8]): 620 nm; Fluorescence lifetime (τ) upon binding to αS fibrils (αS fibrils [8]): 1.27 ns |
| Cc1ccc2c(c1)sc(-c1ccc(N(C)C)cc1)[n+]2C [ThT, Thioflavin-T, reference compound] |  |  |  |  |  |  |  |  |  |  |  |  |  | failed to distinguish AFs from lysate |  |  |  |  | 0.34 fold | 0.15 fold | Detection of early αS aggregation species (misfolding, oligomers/protofibrils) (αS): only tracking mature fibrils |
